{"source": "ChEMBL document CHEMBL4622976", "about": "“Development of pH/Glutathione-Responsive Theranostic Agents Activated by Glutathione S-Transferase π for Human Colon Cancer” (J Med Chem, 2020)", "key": {"HT-29 [1]": {"system": "HT-29", "test": "Induction of apoptosis in human HT-29 cells at 2.5 uM incubated for 72 hrs by FITC-AnnexinV/PI staining based flow cytometry relative to control", "type": "functional", "in_short": "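HT29 cells were cultured 12 h, then exposed to compound (0.4, 1.0, 2.5 µM) or vehicle for 72 h. Harvested cells were stained with Annexin V and PI, and apoptotic cell percentages measured by flow cytometry. Means ± SD come from three separate experiments.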"}, "[2]": {"test": "Toxicity in ICR mouse assessed as induction of animal survival rate at 585.9 mg/kg, ip measured after 14 days", "type": "organism-based", "details": "in vivo", "in_short": "(§1)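 Female ICR mice, randomised, n = 10 per group. Single intraperitoneal dose of 240.0, 300.0, 375.0, 468.8 or 585.9 mg/kg, or vehicle. Deaths recorded at 1 h, 4 h, days 1–4 and days 5–14. Body weight, drinking, eating and activity observed over 14 days. Survival percentage taken on day 14; LD50 derived from the dose–mortality data.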"}, "[3]": {"test": "Toxicity in ICR mouse assessed as induction of animal death at 240 to 300 mg/kg, ip measured after 2 days", "type": "organism-based", "details": "in vivo, 48 h", "in_short": "as §1"}, "[4]": {"test": "Toxicity in ICR mouse assessed as induction of animal death at 240 to 375 mg/kg, ip measured after 3 days", "type": "organism-based", "details": "in vivo, 72 h", "in_short": "as §1"}, "[5]": {"test": "Toxicity in ICR mouse assessed as induction of abnormality in general activity behavior at 240 mg/kg, ip for 14 days", "type": "organism-based", "details": "in vivo, 336 h", "in_short": "(§2)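 Female ICR mice (n = 10 per group) given a single intraperitoneal dose at 240.0, 300.0, 375.0, 468.8 or 585.9 mg/kg, or vehicle. Deaths recorded at 1 h, 4 h and daily through day 14. Body weight, drinking, eating and activity observed for abnormality; LD50 derived from mortality.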"}, "[6]": {"test": "Drug metabolism assessed as GSTpi (unknown origin) mediated compound fluorescence activation at 1 uM in presence of 1 mM Mg2+ by HPLC analysis", "type": "ADME", "details": "human", "in_short": "(§3)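 Selectivity test: compound (1 µM) with catalytic GSTπ and each analyte in water with 1% (v/v) DMSO at pH 4.0, 37 °C for 0.5 h. Analytes were cations at 1 mM; amino acids, vitamin C, Na2S and GSH at 100 µM. Readout was fluorescence emission spectra (excitation 440 nm, recorded 450–650 nm).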"}, "[7]": {"test": "Toxicity in ICR mouse assessed as induction of abnormality in drinking behavior at 240 mg/kg, ip for 14 days", "type": "organism-based", "details": "in vivo, 336 h", "in_short": "as §2"}, "[8]": {"test": "Drug metabolism assessed as GSTpi (unknown origin) mediated compound fluorescence activation at 1 uM in presence of 100 uM alanine by HPLC analysis", "type": "ADME", "details": "human", "in_short": "as §3"}, "HT-29 [9]": {"system": "HT-29", "test": "Induction of autophagy in human HT-29 cells assessed as increase in LC3-II protein level incubated for 72 hrs by Western blot analysis", "type": "functional, cell-based", "in_short": "(§4)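 HT29 cells (1.5×10^5/mL) exposed to compound or vehicle for 72 h, then lysed. Lysates (0.05 mg/lane) run on 12% SDS-PAGE, transferred to nitrocellulose, blocked with 5% non-fat milk and probed for LC3, p62, beclin-1 and β-actin. Bands quantified relative to β-actin, with LC3-II/LC3-I ratio also calculated; means ± SD from three independent assays.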"}, "[10]": {"test": "Drug metabolism assessed as GSTpi (unknown origin) mediated compound fluorescence activation at 1 uM in presence of 100 uM histidine by HPLC analysis", "type": "ADME", "details": "human", "in_short": "as §3"}, "HT-29 [11]": {"system": "HT-29", "test": "Induction of apoptosis in human HT-29 cells assessed as increase in Bax protein level incubated for 72 hrs by Western blot analysis", "type": "functional, cell-based", "in_short": "(§5)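 HT29 cells (1.5×10^5/mL) were treated for 72 h and lysed. Lysate (0.05 mg/lane) was run on 12% SDS-PAGE and transferred to nitrocellulose. After blocking in 5% non-fat milk, blots were probed for Bax, Bcl-2, cleaved caspase-3, cleaved PARP, LC3, p62 and beclin-1. Levels were normalised to β-actin, and means ± SD taken from three independent assays.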"}, "[12]": {"test": "Drug metabolism assessed as GSTpi (unknown origin) mediated compound fluorescence activation at 1 uM in presence of 100 uM vitamin C by HPLC analysis", "type": "ADME", "details": "human", "in_short": "as §3"}, "[13]": {"test": "Drug metabolism assessed as GSTpi (unknown origin) mediated compound fluorescence activation at 1 uM in presence of 100 uM serine by HPLC analysis", "type": "ADME", "details": "human", "in_short": "as §3"}, "[14]": {"test": "Drug metabolism assessed as GSTalpha (unknown origin) mediated 1-(3,4,5-trimethoxyphenyl)-9H-pyrido[3,4-b]indol-3-amine formation at 40 uM in presence of 0.8 mM GSH by HPLC analysis", "type": "ADME", "details": "human", "in_short": "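HPLC measurement of amine release after incubating compound (40 µM) with GSH (0.8 mM) and GSTπ or GSTα at 0.03 µg/ml.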"}, "[15]": {"test": "Drug metabolism assessed as GSTpi (unknown origin) mediated compound fluorescence activation at 1 uM in presence of 100 uM arginine by HPLC analysis", "type": "ADME", "details": "human", "in_short": "as §3"}, "[16]": {"test": "Drug localization in tumor of intra-operative mouse xenografted with human HT-29/Luc cells at 40 mg/kg, iv measured after 1 hrs post dose by fluorescence imaging assay", "type": "ADME, organism-based, Neoplasm", "details": "in vivo", "in_short": "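Mice carrying subcutaneous HT29 tumours (1×10^6 cells, grown 3–4 weeks) received 40 mg/kg iv. They were imaged under 1% pentobarbital at 0, 1, 2, 4, 8 and 24 h post-injection (465 nm excitation filter, GFP emission filter). Excised tumours and major organs were then imaged ex vivo.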"}, "HT-29 [17]": {"system": "HT-29", "test": "Induction of autophagy in human HT-29 cells assessed as increase in Beclin-1 protein level incubated for 72 hrs by Western blot analysis", "type": "functional, cell-based", "in_short": "as §5"}, "[18]": {"test": "Toxicity in ICR mouse assessed as induction of animal survival rate at 375 mg/kg, ip measured after 14 days", "type": "organism-based", "details": "in vivo", "in_short": "as §1"}, "HT-29 [19]": {"system": "HT-29", "test": "Induction of autophagy in human HT-29 cells assessed as reduction in p62 protein level incubated for 72 hrs by Western blot analysis", "type": "functional, cell-based", "in_short": "as §4"}, "[20]": {"test": "Drug uptake in lysosome of human CCD-841 cells at 1 uM incubated for 60 mins by Lyso-tracker based confocal fluorescence microscopy", "type": "ADME", "details": "1 h", "in_short": "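HT29 and CCD841 cells were seeded at 2×10^5 in glass-bottom dishes. They were co-incubated in DMEM with compound (1 µM) and LysoTracker Red DND-99 (1 µM). Confocal imaging used a 40× water objective. Compound channel: 405 nm laser, 480–530 nm filter. LysoTracker channel: 561 nm laser, 580–630 nm filter.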"}, "[21]": {"test": "Toxicity in ICR mouse assessed as induction of animal death at 240 to 375 mg/kg, ip measured after 1 day", "type": "organism-based", "details": "in vivo, 24 h", "in_short": "as §1"}, "[22]": {"test": "Drug metabolism assessed as GSTpi (unknown origin) mediated compound fluorescence activation at 1 uM in presence of 1 mM Ca2+ by HPLC analysis", "type": "ADME", "details": "human", "in_short": "as §3"}, "[23]": {"test": "Drug metabolism assessed as GSTpi (unknown origin) mediated compound fluorescence activation at 1 uM in presence of 100 uM glutamate by HPLC analysis", "type": "ADME", "details": "human", "in_short": "as §3"}, "HT-29 [24]": {"system": "HT-29", "test": "Antitumor activity against human HT-29 cells xenografted in nude BALB/c mouse assessed as reduction in tumor volume at 40 mg/kg, ip dosed every day for 21 days", "type": "functional, organism-based"}, "[25]": {"test": "Drug metabolism assessed as GSTpi (unknown origin) mediated compound fluorescence activation at 1 uM in presence of 1 mM Fe2+ by HPLC analysis", "type": "ADME", "details": "human", "in_short": "as §3"}}, "note": "Active and inactive are the calls of the source. No cut-off for these calls is given here."}
{"smiles": "COc1cc(-c2nc(NC(=O)OCC3=CCCCC3=O)cc3c2[nH]c2ccccc23)cc(OC)c1OC", "values": [{"measurement": "Activity", "setting": "HT-29 [1]", "value": 52.3, "unit": "%"}, {"measurement": "survival at 336 h", "setting": "[2]", "value": 10, "unit": "%"}, {"measurement": "Activity", "setting": "[3]", "value": "Non-Toxic"}, {"measurement": "Activity", "setting": "[4]", "value": "Non-Toxic"}, {"measurement": "Activity", "setting": "[5]", "value": "Non-Toxic"}, {"measurement": "Drug metabolism", "setting": "[6]", "value": "Metabolite_Notdetected"}, {"measurement": "Activity", "setting": "[7]", "value": "Non-Toxic"}, {"measurement": "Drug metabolism", "setting": "[8]", "value": "Metabolite_Notdetected"}, {"measurement": "Activity", "setting": "HT-29 [9]", "value": "Dose-dependent effect"}, {"measurement": "Drug metabolism", "setting": "[10]", "value": "Metabolite_Notdetected"}, {"measurement": "Activity", "setting": "HT-29 [11]", "value": "Dose-dependent effect"}, {"measurement": "Drug metabolism", "setting": "[12]", "value": "Metabolite_Notdetected"}, {"measurement": "Drug metabolism", "setting": "[13]", "value": "Metabolite_Notdetected"}, {"measurement": "Drug metabolism", "setting": "[14]", "value": "Metabolite_Notdetected"}, {"measurement": "Drug metabolism", "setting": "[15]", "value": "Metabolite_Notdetected"}, {"measurement": "Drug uptake", "setting": "[16]", "value": "Active"}, {"measurement": "Activity", "setting": "HT-29 [17]", "value": "Dose-dependent effect"}, {"measurement": "survival at 336 h", "setting": "[18]", "value": 80, "unit": "%"}, {"measurement": "Activity", "setting": "HT-29 [19]", "value": "Dose-dependent effect"}, {"measurement": "Drug uptake", "setting": "[20]", "value": "Not Active"}, {"measurement": "Activity", "setting": "[21]", "value": "Non-Toxic"}, {"measurement": "Drug metabolism", "setting": "[22]", "value": "Metabolite_Notdetected"}, {"measurement": "Drug metabolism", "setting": "[23]", "value": "Metabolite_Notdetected"}, {"measurement": "Activity", "setting": "HT-29 [24]", "value": "Active"}, {"measurement": "Drug metabolism", "setting": "[25]", "value": "Metabolite_Notdetected"}]}
